What was measured:
[1] = species: Rattus norvegicus; experiment: Radioactivity distribution in kidney of normal fischer rat after injection of [18F]fluoro-2-methylpropanoic acid after 120 min.; type: ADME, organism-based; conditions: in vivo, 2 h
Outline: (§1)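 Normal male Fischer 344 rats (200–250 g), anesthetized with i.m. ketamine:xylazine (1:1), got ~85 μCi of tracer in 0.3 mL sterile water i.v. via tail-vein catheter. Groups of four were killed at 5, 30, 60 or 120 min. Tissues were weighed and gamma-counted against dose standards, and counts were decay-corrected to %ID/g. Results are mean ± standard error (n = 4), compared by one-way ANOVA.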

[2] = species: Rattus norvegicus; experiment: Radioactivity distribution in kidney of normal fischer rat after injection of [18F]fluoro-2-methylpropanoic acid after 30 min.; type: ADME, organism-based; conditions: in vivo, 0.5 h; outline: as §1
[3] = species: Rattus norvegicus; experiment: Radioactivity distribution in kidney of normal fischer rat after injection of [18F]fluoro-2-methylpropanoic acid after 60 min.; type: ADME, organism-based; conditions: in vivo, 1 h
Outline: (§2)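 Male Fischer 344 rats (200–250 g), fed ad libitum, anesthetized with intramuscular ketamine:xylazine (1:1, 0.1 mL/100 g). About 85 μCi tracer in 0.3 mL sterile water was given by tail-vein catheter. Groups of four were killed at 5, 30, 60 or 120 min. Tissues were weighed and gamma-counted against dose standards, decay-corrected, and expressed as %ID/g (mean ± standard error).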

[4] = species: Rattus norvegicus; experiment: Radioactivity distribution in muscle of tumor-bearing fischer rat after injection of [18F]-fluoro-2-methylpropanoic acid after 5 min; type: ADME, organism-based, Muscle tissue; conditions: in vivo
Outline: (§3)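 Male Fischer 344 rats carried intracranial 9L gliosarcoma, stereotactically implanted (4×10^4 cells) and used 17–19 days later. Awake, restrained animals received about 35 μCi tracer in 0.3 mL sterile water via the tail vein and were killed at 5, 60 or 120 min (n = 4–5). Tissues were weighed, gamma-counted, decay-corrected and reported as %ID/g ± standard error.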

[5] = species: Rattus norvegicus; experiment: Radioactivity distribution in muscle of tumor-bearing fischer rat after injection of [18F]fluoro-2-methylpropanoic acid after 60 min; type: ADME, organism-based, Muscle tissue; conditions: in vivo, 1 h; outline: as §3
[6] = species: Rattus norvegicus; experiment: Radioactivity distribution in blood of normal fischer rat after injection of [18F]fluoro-2-methylpropanoic acid after 120 min.; type: ADME, organism-based; conditions: in vivo, 2 h; outline: as §1
[7] = species: Rattus norvegicus; experiment: Radioactivity distribution in brain of normal fischer rat after injection of [18F]fluoro-2-methylpropanoic acid after 60 min.; type: ADME, organism-based; conditions: in vivo, 1 h; outline: as §1
[8] = species: Rattus norvegicus; experiment: Radioactivity distribution in spleen of tumor-bearing fischer rat after injection of [18F]fluoro-2-methylpropanoic acid after 5 min; type: ADME, organism-based; conditions: in vivo
Outline: (§4)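 Male Fischer rats had 4×10^4 9L gliosarcoma cells implanted stereotactically into the brain, 3 mm right of midline, 1 mm anterior to bregma, 5 mm deep. They were used 17–19 days later. Awake, restrained rats got ~35 μCi in 0.3 mL sterile water by tail vein and were killed at 5, 60 or 120 min. Tissues, tumor and contralateral brain were gamma-counted, decay-corrected, as %ID/g, mean ± SE, n = 4–5.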

[9] = species: Rattus norvegicus; experiment: Radioactivity distribution in pancreas of tumor-bearing fischer rat after injection of [18F]-fluoro-2-methylpropanoic acid after 60 min; type: ADME, organism-based; conditions: in vivo, 1 h; outline: as §3
[10] = species: Rattus norvegicus; experiment: Radioactivity distribution in liver of tumor-bearing fischer rat after injection of [18F]fluoro-2-methylpropanoic acid after 60 min; type: ADME, organism-based; conditions: in vivo, 1 h; outline: as §3
[11] = species: Rattus norvegicus; experiment: Radioactivity distribution in testis of normal fischer rat after injection of [18F]fluoro-2-methylpropanoic acid after 60 min.; type: ADME, organism-based; conditions: in vivo, 1 h
Outline: (§5)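 Male Fischer 344 rats (200–250 g), fed ad libitum, under intramuscular ketamine:xylazine anesthesia, got ~85 μCi radiotracer in 0.3 mL sterile water by tail-vein catheter. Groups of four were killed at 5, 30, 60 or 120 min. Dissected tissues were weighed and gamma-counted with dose standards. Counts were decay-corrected and given as %ID/g, mean ± standard error. Tissues were compared by one-way ANOVA.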

[12] = species: Rattus norvegicus; experiment: Radioactivity distribution in lung of normal fischer rat after injection of [18F]fluoro-2-methylpropanoic acid after 5 min.; type: ADME, organism-based; conditions: in vivo; outline: as §2
[13] = species: Rattus norvegicus; experiment: Radioactivity distribution in testis of tumor-bearing fischer rat after injection of [18F]fluoro-2-methylpropanoic acid after 120 min; type: ADME, organism-based; conditions: in vivo, 2 h; outline: as §4
[14] = species: Rattus norvegicus; experiment: Radioactivity distribution in testis of tumor-bearing fischer rat after injection of [18F]fluoro-2-methylpropanoic acid after 5 min; type: ADME, organism-based; conditions: in vivo; outline: as §4
[15] = species: Rattus norvegicus; experiment: Radioactivity distribution in pancreas of normal fischer rat after injection of [18F]fluoro-2-methylpropanoic acid after 120 min.; type: ADME, organism-based; conditions: in vivo, 2 h; outline: as §2
[16] = species: Rattus norvegicus; experiment: Radioactivity distribution in muscle of normal fischer rat after injection of [18F]fluoro-2-methylpropanoic acid after 30 min.; type: ADME, organism-based, Muscle tissue; conditions: in vivo, 0.5 h; outline: as §2
[17] = species: Rattus norvegicus; experiment: Radioactivity distribution in muscle of normal fischer rat after injection of [18F]-fluoro-2-methylpropanoic acid after 60 min.; type: ADME, organism-based, Muscle tissue; conditions: in vivo, 1 h; outline: as §2
[18] = species: Rattus norvegicus; experiment: Radioactivity distribution in testis of tumor-bearing fischer rat after injection of [18F]fluoro-2-methylpropanoic acid after 60 min; type: ADME, organism-based; conditions: in vivo, 1 h; outline: as §4
[19] = species: Rattus norvegicus; experiment: Radioactivity distribution in bone of tumor-bearing fischer rat after injection of [18F]fluoro-2-methylpropanoic acid after 120 min; type: ADME, organism-based, Bone element; conditions: in vivo, 2 h
Outline: (§6)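 Male Fischer 344 rats carried intracranial 9L gliosarcoma, implanted stereotactically (4×10^4 cells) and used 17–19 days later. Awake restrained rats got ~35 μCi of tracer in 0.3 mL sterile water by tail-vein injection and were killed at 5, 60 or 120 min. Tissues were weighed and gamma-counted, and counts were decay-corrected to %ID/g. Results are mean ± standard error; n = 4 at 5 and 120 min, n = 5 at 60 min.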

[20] = species: Rattus norvegicus; experiment: Radioactivity distribution in bone of tumor-bearing fischer rat after injection of [18F]fluoro-2-methylpropanoic acid after 5 min; type: ADME, organism-based, Bone element; conditions: in vivo; outline: as §6
[21] = species: Rattus norvegicus; experiment: Radioactivity distribution in heart of normal fischer rat after injection of [18F]fluoro-2-methylpropanoic acid after 5 min.; type: ADME, organism-based; conditions: in vivo; outline: as §1
[22] = species: Rattus norvegicus; experiment: Radioactivity distribution in heart of normal fischer rat after injection of [18F]-fluoro-2-methylpropanoic acid after 60 min.; type: ADME, organism-based; conditions: in vivo, 1 h; outline: as §1
[23] = species: Rattus norvegicus; experiment: Radioactivity distribution in blood of normal fischer rat after injection of [18F]fluoro-2-methylpropanoic acid after 5 min.; type: ADME, organism-based; conditions: in vivo; outline: as §1
[24] = species: Rattus norvegicus; experiment: Radioactivity distribution in blood of normal fischer rat after injection of [18F]fluoro-2-methylpropanoic acid after 60 min.; type: ADME, organism-based; conditions: in vivo, 1 h; outline: as §1
[25] = species: Rattus norvegicus; experiment: Radioactivity distribution in blood of tumor-bearing fischer rat after injection of [18F]fluoro-2-methylpropanoic acid after 60 min; type: ADME, organism-based; conditions: in vivo, 1 h; outline: as §6
[26] = species: Rattus norvegicus; experiment: Radioactivity distribution in heart of tumor-bearing fischer rat after injection of [18F]fluoro-2-methylpropanoic acid after 120 min; type: ADME, organism-based; conditions: in vivo, 2 h; outline: as §6
[27] = species: Rattus norvegicus; experiment: Radioactivity distribution in pancreas of tumor-bearing fischer rat after injection of [18F]-fluoro-2-methylpropanoic acid after 5 min; type: ADME, organism-based; conditions: in vivo; outline: as §3
[28] = species: Rattus norvegicus; experiment: Radioactivity distribution in spleen of normal fischer rat after injection of [18F]fluoro-2-methylpropanoic acid after 30 min.; type: ADME, organism-based; conditions: in vivo, 0.5 h; outline: as §5
[29] = species: Rattus norvegicus; experiment: Radioactivity distribution in liver of normal fischer rat after injection of [18F]fluoro-2-methylpropanoic acid after 5 min.; type: ADME, organism-based; conditions: in vivo; outline: as §2
[30] = species: Rattus norvegicus; experiment: Radioactivity distribution in liver of tumor-bearing fischer rat after injection of [18F]fluoro-2-methylpropanoic acid after 5 min; type: ADME, organism-based; conditions: in vivo; outline: as §3
[31] = species: Rattus norvegicus; experiment: Radioactivity distribution in brain of tumor-bearing fischer rat after injection of [18F]fluoro-2-methylpropanoic acid after 120 min; type: ADME, organism-based; conditions: in vivo, 2 h; outline: as §6
[32] = species: Rattus norvegicus; experiment: Radioactivity distribution in brain of tumor-bearing fischer rat after injection of [18F]fluoro-2-methylpropanoic acid after 60 min; type: ADME, organism-based; conditions: in vivo, 1 h; outline: as §6
[33] = species: Rattus norvegicus; experiment: Radioactivity distribution in tumor of tumor-bearing fischer rat after injection of [18F]fluoro-2-methylpropanoic acid after 5 min; type: ADME, organism-based; conditions: in vivo; outline: as §4
[34] = species: Rattus norvegicus; experiment: Radioactivity distribution in blood of tumor-bearing fischer rat after injection of [18F]fluoro-2-methylpropanoic acid after 120 min; type: ADME, organism-based; conditions: in vivo, 2 h; outline: as §6

CC(N)(C[18F])C(=O)O.Cl (centres undefined)
ID/g [1]: 2.97%
ID/g [2]: 5.59%
ID/g [3]: 4.74%
ID/g [4]: 0.39%
ID/g [5]: 0.31%
ID/g [6]: 0.15%
ID/g [7]: 0.06%
ID/g [8]: 0.72%
ID/g [9]: 2.86%
ID/g [10]: 0.66%
ID/g [11]: 0.12%
ID/g [12]: 0.55%
ID/g [13]: 0.11%
ID/g [14]: 0.22%
ID/g [15]: 2.48%
ID/g [16]: 0.22%
ID/g [17]: 0.26%
ID/g [18]: 0.14%
ID/g [19]: 0.16%
ID/g [20]: 0.38%
ID/g [21]: 0.29%
ID/g [22]: 0.28%
ID/g [23]: 0.53%
ID/g [24]: 0.22%
ID/g [25]: 0.26%
ID/g [26]: 0.22%
ID/g [27]: 5.31%
ID/g [28]: 0.54%
ID/g [29]: 0.65%
ID/g [30]: 0.77%
ID/g [31]: 0.05%
ID/g [32]: 0.054%
ID/g [33]: 0.91%
ID/g [34]: 0.16%

From ChEMBL document CHEMBL1135739, “Radiolabeled amino acids for tumor imaging with PET: radiosynthesis and biological evaluation of 2-amino-3-[18F]fluoro-2-methylpropanoic acid and 3-[18F]fluoro-2-methyl-2-(methylamino)propanoic acid” (J Med Chem, 2002)
